# Data published in ChEMBL document CHEMBL1146217, “Growth inhibition of Mycobacterium bovis, Mycobacterium tuberculosis and Mycobacterium avium in vitro: effect of 1-beta-D-2'-arabinofuranosyl and 1-(2'-deoxy-2'-fluoro-beta-D-2'-ribofuranosyl) pyrimidine nucleoside analogs” (J Med Chem, 2007).
# Columns and labels:
# [1] = system: Mycobacterium avium; assay: Antimycobacterial activity against Mycobacterium avium ATCC 25291 at 100 ug/mL by microplate Alamar blue assay; type: functional
# Procedure, shortened: (§1)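 MABA with M. bovis BCG, M. tuberculosis H37Ra or M. avium ATCC 25291. DMSO stocks (10 mg/mL) diluted in 7H9GC; final inoculum 2.5 × 10⁵ CFU/mL. Incubated 6 days, then alamar blue plus Tween 80 added and read by fluorescence after about 24 h. […]. Tested in triplicate at 100, 50, 10 and 1 µg/mL; two experiments, mean reported.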
# [2] = system: Mycobacterium tuberculosis; assay: Antimycobacterial activity against Mycobacterium tuberculosis H37Ra at 100 ug/mL by microplate Alamar blue assay; type: functional; procedure, shortened: as §1
# [3] = system: Mycobacterium tuberculosis; assay: Antimycobacterial activity against Mycobacterium tuberculosis H37Ra at 10 ug/mL by microplate Alamar blue assay; type: functional; procedure, shortened: as §1
# [4] = system: Mycobacterium tuberculosis; assay: Antimycobacterial activity against Mycobacterium tuberculosis H37Ra by microplate Alamar blue assay; type: functional
# Procedure, shortened: (§2)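 Same alamar blue microplate setup (7H9GC, 2.5 × 10⁵ CFU/mL, 6 days, then dye read after about 24 h), using 2-fold compound dilutions. MIC90 is the lowest concentration giving about 90% inhibition relative to bacteria-only wells after background subtraction. Visual MIC is the lowest concentration preventing the blue-to-pink change.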
# [5] = Toxicity against human foreskin fibroblast cells after 3 days by MTT test; type: cell-based
# Procedure, shortened: (§3)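 MTT viability assay. Vero or HFF cells seeded at 2.5 × 10⁵ cells/well and left to attach 6-8 h. Exposed to compound at 100, 50, 25, 12.5, 6.3 and 1.5 µg/mL for 3 days at 37 °C, with a DMSO control. MTT added for 4 h, then solubilized overnight; absorbance read at 560-650 nm.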
# [6] = system: Streptococcus pyogenes; assay: Antibacterial activity Streptococcus pyogenes ATCC 19615 after 16 to 20 hrs by broth microdilution method; type: functional; conditions: for MIC: Streptococcus pyogenes, ATCC 19615
# Procedure, shortened: (§4)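 Broth microdilution MIC. Exponentially growing bacteria diluted in sterile liquid medium to a final inoculum of 1 × 10⁴ CFU/mL. Cultured with compound dilutions for 16-20 h; compounds tested at 100, 50, 10 and 1 µg/mL. MIC taken as the concentration giving 100% inhibition of bacterial growth.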
# [7] = system: Bacillus subtilis; assay: Antibacterial activity against Bacillus subtilis ATCC 6633 after 16 to 20 hrs by broth microdilution method; type: functional; conditions: Bacillus subtilis, ATCC 6633; procedure, shortened: as §4
# [8] = system: Mycobacterium tuberculosis; assay: Antimycobacterial activity against Mycobacterium tuberculosis H37Ra at 50 ug/mL by microplate Alamar blue assay; type: functional; procedure, shortened: as §1
# [9] = system: Vero; assay: Toxicity against Vero cells after 3 days by MTT test; type: cell-based; conditions: chlorocebus sabaeus, 72 h; procedure, shortened: as §3
# [10] = system: Staphylococcus epidermidis; assay: Antibacterial activity against Staphylococcus epidermidis ATCC 14990 after 16 to 20 hrs by broth microdilution method; type: functional; conditions: for MIC: Staphylococcus epidermidis, ATCC 14990; procedure, shortened: as §4
# [11] = system: Mycobacterium tuberculosis; assay: Antimycobacterial activity against Mycobacterium tuberculosis H37Ra at 1ug/mL by microplate Alamar blue assay; type: functional; procedure, shortened: as §1
# [12] = system: Salmonella typhimurium; assay: Antibacterial activity against Salmonella Typhimurium after 16 to 20 hrs by broth microdilution method; type: functional, Salmonella enterica subsp. enterica serovar Typhimurium; conditions: Salmonella enterica; procedure, shortened: as §4
# [13] = system: Escherichia coli; assay: Antibacterial activity against Escherichia coli ATCC 25922 after 16 to 20 hrs by broth microdilution method; type: functional; conditions: Escherichia coli, ATCC 25922; procedure, shortened: as §4
# [14] = system: Staphylococcus aureus; assay: Antibacterial activity against Staphylococcus aureus ATCC 25923 after 16 to 20 hrs by broth microdilution method; type: functional; conditions: for MIC: Staphylococcus aureus, ATCC 25923; procedure, shortened: as §4
# [15] = system: Mycobacterium avium; assay: Antimycobacterial activity against Mycobacterium avium ATCC 25291 by microplate Alamar blue assay; type: functional; procedure, shortened: as §2
# [16] = system: Listeria monocytogenes; assay: Antibacterial activity Listeria monocytogenes ATCC 15313 after 16 to 20 hrs by broth microdilution method; type: functional; conditions: for MIC: Listeria monocytogenes, ATCC 15313; procedure, shortened: as §4
# [17] = system: Proteus vulgaris; assay: Antibacterial activity against Proteus vulgaris ATCC 49132 after 16 to 20 hrs by broth microdilution method; type: functional; procedure, shortened: as §4
# [18] = system: Enterococcus faecalis; assay: Antibacterial activity Enterococcus faecalis ATCC 29212 after 16 to 20 hrs by broth microdilution method; type: functional; conditions: for MIC: Enterococcus faecalis, ATCC 29212; procedure, shortened: as §4
# [19] = system: Streptococcus pneumoniae; assay: Antibacterial activity Streptococcus pneumoniae ATCC 49619 after 16 to 20 hrs by broth microdilution method; type: functional; conditions: for MIC: Streptococcus pneumoniae, ATCC 49619; procedure, shortened: as §4
# [20] = system: Mycobacterium avium; assay: Antimycobacterial activity against Mycobacterium avium ATCC 25291 at 50 ug/mL by microplate Alamar blue assay; type: functional; procedure, shortened: as §1
# [21] = system: Klebsiella aerogenes; assay: Antibacterial activity against Enterobacter aerogenes after 16 to 20 hrs by broth microdilution method; type: functional; conditions: Klebsiella aerogenes; procedure, shortened: as §4
# [22] = system: Pseudomonas aeruginosa; assay: Antibacterial activity against Pseudomonas aeruginosa […] after 16 to 20 hrs by broth microdilution method; type: functional; conditions: Pseudomonas aeruginosa, ATCC 13048; procedure, shortened: as §4
smiles,measurement,setting,value
O=c1[nH]c(=O)n([C@@H]2O[C@H](CO)[C@@H](O)[C@@H]2O)cc1C(O)C(Br)Br (some centres undefined),inhibition at 100 µg/mL,[1],0%
same,inhibition at 100 µg/mL,[2],0%
O=c1[nH]c(=O)n([C@@H]2O[C@H](CO)[C@@H](O)[C@@H]2O)cc1Br,inhibition at 100 µg/mL,[1],0%
same,inhibition at 100 µg/mL,[2],0%
Cc1cn([C@@H]2O[C@H](CO)[C@@H](O)[C@@H]2O)c(=O)[nH]c1=S,inhibition at 100 µg/mL,[1],0%
same,inhibition at 100 µg/mL,[2],0%
CCCCCCCCCCC#Cc1cn([C@@H]2O[C@H](CO)[C@@H](O)[C@H]2F)c(=O)[nH]c1=O,inhibition at 10 µg/mL,[3],100%
same,MIC90,[4],1 µg/mL
same,CC50 at 72 h,[5],> 100 µg/mL
same,inhibition at 100 µg/mL,[1],100%
same,Inhibition,[6],100%
same,MIC,[6],100 µg/mL
same,MIC,[7],> 100 µg/mL
same,inhibition at 50 µg/mL,[8],100%
same,CC10,[9],> 100 µg/mL
same,Inhibition,[10],100%
same,MIC,[10],100 µg/mL
same,inhibition at 1 µg/mL,[11],70%
same,MIC,[12],> 100 µg/mL
same,MIC,[13],> 100 µg/mL
same,Inhibition,[14],100%
same,MIC,[14],100 µg/mL
same,MIC90,[15],50 µg/mL
same,Inhibition,[16],100%
same,MIC,[16],100 µg/mL
same,MIC,[17],> 100 µg/mL
same,Inhibition,[18],100%
same,MIC,[18],100 µg/mL
same,Inhibition,[19],100%
same,MIC,[19],100 µg/mL
same,inhibition at 50 µg/mL,[20],50%
same,MIC,[21],> 100 µg/mL
same,inhibition at 100 µg/mL,[2],100%
same,MIC,[22],> 100 µg/mL
CCCCCCCCCCCCC#Cc1cn([C@@H]2O[C@H](CO)[C@@H](O)[C@@H]2O)c(=O)[nH]c1=O,inhibition at 10 µg/mL,[3],50%
same,MIC90,[4],10 µg/mL
same,CC50 at 72 h,[5],> 100 µg/mL
same,inhibition at 100 µg/mL,[1],0%
same,inhibition at 50 µg/mL,[8],100%
same,CC10,[9],> 100 µg/mL
same,inhibition at 100 µg/mL,[2],100%
CCCCCCCCCCCCC#Cc1cn([C@@H]2O[C@H](CO)[C@@H](O)[C@H]2F)c(=O)[nH]c1=O,inhibition at 10 µg/mL,[3],50%
same,MIC90,[4],10 µg/mL
same,CC50 at 72 h,[5],> 100 µg/mL
same,inhibition at 100 µg/mL,[1],20%
same,MIC,[6],> 100 µg/mL
same,MIC,[7],> 100 µg/mL
same,inhibition at 50 µg/mL,[8],100%
same,CC10,[9],> 100 µg/mL
same,Inhibition,[10],100%
same,MIC,[10],100 µg/mL
same,MIC,[12],> 100 µg/mL
same,MIC,[13],> 100 µg/mL
same,Inhibition,[14],100%
same,MIC,[14],100 µg/mL
same,MIC,[16],> 100 µg/mL
same,MIC,[17],> 100 µg/mL
same,MIC,[18],> 100 µg/mL
same,MIC,[19],> 100 µg/mL
same,MIC,[21],> 100 µg/mL
same,inhibition at 100 µg/mL,[2],100%
same,MIC,[22],> 100 µg/mL
CCCc1ccc(C#Cc2cn([C@@H]3O[C@H](CO)[C@@H](O)[C@@H]3O)c(=O)[nH]c2=O)cc1,MIC90,[4],100 µg/mL
same,CC50 at 72 h,[5],> 100 µg/mL
same,inhibition at 100 µg/mL,[1],25%
same,inhibition at 50 µg/mL,[8],50%
same,CC10,[9],> 100 µg/mL
same,inhibition at 100 µg/mL,[2],100%
CCOC(=O)/C=C/c1cn([C@@H]2O[C@H](CO)[C@@H](O)[C@H]2F)c(=O)[nH]c1=O,inhibition at 100 µg/mL,[1],0%
same,inhibition at 100 µg/mL,[2],0%
CCOC(=O)C(Cl)C(O)c1cn([C@@H]2O[C@H](CO)[C@@H](O)[C@H]2F)c(=O)[nH]c1=O (some centres undefined),inhibition at 100 µg/mL,[1],0%
same,inhibition at 100 µg/mL,[2],0%
CCOC(=O)C(Br)C(O)c1cn([C@@H]2O[C@H](CO)[C@@H](O)[C@H]2F)c(=O)[nH]c1=O (some centres undefined),inhibition at 100 µg/mL,[1],0%
same,inhibition at 100 µg/mL,[2],0%
O=c1[nH]c(=O)n([C@@H]2O[C@H](CO)[C@@H](O)[C@H]2F)cc1Br,inhibition at 100 µg/mL,[1],0%
same,inhibition at 100 µg/mL,[2],0%
O=C(O)/C=C/c1cn([C@@H]2O[C@H](CO)[C@@H](O)[C@@H]2O)c(=O)[nH]c1=O,inhibition at 100 µg/mL,[1],0%
same,inhibition at 100 µg/mL,[2],0%
COC(CI)c1cn([C@@H]2O[C@H](CO)[C@@H](O)[C@@H]2O)c(=O)[nH]c1=O (some centres undefined),inhibition at 100 µg/mL,[1],0%
same,inhibition at 100 µg/mL,[2],0%
CCCCCC#Cc1cn([C@@H]2O[C@H](CO)[C@@H](O)[C@@H]2O)c(=O)[nH]c1=O,inhibition at 100 µg/mL,[1],0%
same,inhibition at 100 µg/mL,[2],25%
CCCCCCCCC#Cc1cn([C@@H]2O[C@H](CO)[C@@H](O)[C@@H]2O)c(=O)[nH]c1=O,inhibition at 10 µg/mL,[3],10%
same,MIC90,[4],100 µg/mL
same,CC50 at 72 h,[5],> 100 µg/mL
same,inhibition at 100 µg/mL,[1],50%
same,inhibition at 50 µg/mL,[8],50%
same,CC10,[9],> 100 µg/mL
same,inhibition at 100 µg/mL,[2],100%
